In ChEMBL document CHEMBL2331195, “Lahorenoic acids A-C, ortho-dialkyl-substituted aromatic acids from the biocontrol strain Pseudomonas aurantiaca PB-St2” (J Nat Prod, 2013):
pIC50: −log10 of the molar value. ≈ marks a conversion by molar mass, not a printed value. Calls of active or inactive are those of the source. The rule behind the calls is not given here.

Legend:
LNCaP = experiment: Solid tumor cytotoxicity against human LNCAP cells assessed as inhibition of cell colony formation by disc diffusion soft-agar colony formation assay; format: functional, cell-based
Procedure, shortened: (§1)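 Cells plated in soft agar; compound dissolved in 250 μL DMSO, 15 μL applied to a cellulose disc on the plate; after incubation, colony-inhibition zone measured from disc edge to colony growth in zone units (200 zu = 6 mm); solid-tumour selectivity judged as ≥250 zu difference versus leukemia or normal CFU-GM cells.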

HCT-116 = experiment: Cytotoxicity against human HCT116 cells assessed as growth inhibition after 5 days by hemocytometry; format: cell-based; conditions: for IC50: hct-116
Procedure, shortened: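 HCT-116 cells were seeded at 5 × 10^4 cells/T25 flask in serum medium with 1% penicillin–streptomycin and 1% glutamine, at 37 °C and 5% CO2. Compound at various concentrations was added on day 3, followed by 120 h incubation. Cells were trypsinized, washed and resuspended in HBSS, then hemocytometer-counted. Counts were normalized to untreated control, and IC50 was derived by nonlinear regression.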

H125 = experiment: Solid tumor cytotoxicity against human H125 cells assessed as inhibition of cell colony formation by disc diffusion soft-agar colony formation assay; format: functional, cell-based; procedure, shortened: as §1
MCF7 = experiment: Solid tumor cytotoxicity against human MCF7 cells assessed as inhibition of cell colony formation by disc diffusion soft-agar colony formation assay; format: functional, cell-based; procedure, shortened: as §1
[1] = Antifungal activity against Colletotrichum falcatum assessed as inhibition of mycelial growth at 100 ug/disc incubated for 10 to 15 days at 25 degC; format: functional
Procedure, shortened: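 Four C. falcatum strains from local sugar cane varieties (BF166, C01148, CP77400, SPF234) on potato dextrose agar; mycelial plug at plate centre, compound-loaded air-dried filter discs (25–200 μg, in methanol, chloroform or DMSO) placed 2 cm away; 10–15 days at 25 °C; zone of mycelial inhibition around disc; solvent discs as negative controls; three repeats in duplicate.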

[2] = test system: Mycobacterium tuberculosis; experiment: Antituberculosis activity against Mycobacterium tuberculosis H37Rv […] incubated for 7 days by Alamar blue assay; format: functional
Procedure, shortened: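 Virulent H37Rv (ATCC 27294) in 96-well plate; compounds from 10 mg/mL DMSO stock, 2-fold dilutions from top 100 μg/mL (1% v/v DMSO final); 7 days at 37 °C; growth by Alamar Blue fluorescence; MIC = lowest concentration giving ≥90% fluorescence inhibition versus untreated bacteria; rifampicin and isoniazid positive controls, 1% DMSO negative control.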

[3] = test system: Arthrobacter crystallopoietes; experiment: Antibacterial activity against Arthrobacter crystallopoietes DSM 20117 assessed as inhibition of visible bacterial growth after 24 hrs; format: functional; conditions: Crystallibacter crystallopoietes
Procedure, shortened: (§2)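 Broth microdilution MIC using 2-fold serial dilutions. A. crystallopoietes DSM 20117 was grown in tryptic soy broth, and B. cereus in half-concentrated Mueller–Hinton broth. Final inoculum was 10^5 CFU per well. After 24 h at 37 °C, the MIC was read as the lowest concentration with no visible growth. Values are means of three independent determinations.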

Bacillus cereus = experiment: Antibacterial activity against Bacillus cereus assessed as inhibition of visible bacterial growth after 24 hrs; format: functional; procedure, shortened: as §2

SMILES | inhibition zone (IZ) (LNCaP) | pIC50 (HCT-116; Homo sapiens, HCT-116, 120 h, read-out: IC50) | inhibition zone (IZ) (H125) | inhibition zone (IZ) (MCF7) | inhibition zone (IZ) [1] | MIC90 ([2]; H37Rv ATCC 27292, 168 h) [µg/mL] | MIC ([3]; DSM 20117, 24 h) [µg/mL] | MIC (Bacillus cereus) | IC50 (HCT-116) | MIC [3] | MIC90 [2]
O=C(O)c1cccc2nc3ccccc3nc12 [PHENAZINE-1-CARBOXYLIC ACID] | Active | 4.81 | Active | Active | 2 mm | 32.9 (≈ 147 µM) | – | – | – | – | –
Oc1ccc2nc3ccc(O)cc3nc2c1 | – | – | – | – | inactive | – | 25 (≈ 118 µM) | 25 µg/mL (≈ 118 µM) | Non-toxic | – | –
COC(=O)CCCCCc1ccccc1/C=C/C(C)=O [LAHORENOIC ACID B] | – | – | – | – | – | 49.5 (≈ 180 µM) | – | – | Non-toxic | – | –
Oc1ccc2nc3ccccc3nc2c1 | inactive | – | inactive | inactive | inactive | – | – | inactive | Non-toxic | inactive | inactive
